Results: paper PMC4084622 (Journal of Medicinal Chemistry, 2014)
Converted amounts (≈) assume the structure as drawn. Where two headings read alike, the source gives them in different places.

Key:
M. smegmatis cells, ΔpH = assay type: cell-based, Mycobacterium smegmatis
[1] = biological target: M. smegmatis MenA (MsMenA) (Mycolicibacterium smegmatis, UniProt A0QR52); settings: read-out: MenA IC50; same assay as used here; cited from earlier work
E. coli IMVs, ΔpH = assay: ΔpH collapse in E. coli inverted membrane vesicles; assay type: biochemical, Escherichia coli; settings: qualitative
[2] = biological target: S. aureus farnesyl diphosphate synthase (FPPS) (Staphylococcus aureus, UniProt Q2FY48); assay: biochemical
Sequence of S. aureus farnesyl diphosphate synthase (FPPS) (Q2FY48 1-293): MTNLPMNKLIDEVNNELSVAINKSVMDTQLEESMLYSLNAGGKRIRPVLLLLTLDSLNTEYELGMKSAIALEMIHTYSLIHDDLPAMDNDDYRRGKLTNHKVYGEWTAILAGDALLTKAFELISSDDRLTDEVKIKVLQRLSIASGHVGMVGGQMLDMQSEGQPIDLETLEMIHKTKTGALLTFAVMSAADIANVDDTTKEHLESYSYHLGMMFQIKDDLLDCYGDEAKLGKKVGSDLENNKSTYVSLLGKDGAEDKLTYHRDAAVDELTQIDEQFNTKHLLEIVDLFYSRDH

SaCrtM = biological target: T1, SaCrtM (Staphylococcus aureus, UniProt A9JQL9); assay: SaCrtM inhibition; assay type: biochemical, S. aureus
T1 sequence (A9JQL9 1-287): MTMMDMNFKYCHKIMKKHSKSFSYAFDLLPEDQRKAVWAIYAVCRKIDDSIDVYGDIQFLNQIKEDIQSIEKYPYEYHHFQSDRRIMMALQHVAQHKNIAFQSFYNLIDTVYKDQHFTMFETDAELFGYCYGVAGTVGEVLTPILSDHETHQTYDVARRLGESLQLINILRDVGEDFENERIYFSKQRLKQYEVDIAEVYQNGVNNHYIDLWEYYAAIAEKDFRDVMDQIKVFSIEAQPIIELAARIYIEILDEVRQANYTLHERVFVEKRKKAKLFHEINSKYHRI

[3] = biological target: M. tuberculosis cis-decaprenyl diphosphate synthase (Rv2361) (Mycobacterium tuberculosis, UniProt P9WFF7); assay: cis-decaprenyl diphosphate synthase inhibition; assay type: biochemical
Sequence of M. tuberculosis cis-decaprenyl diphosphate synthase (Rv2361) (P9WFF7 whole entry): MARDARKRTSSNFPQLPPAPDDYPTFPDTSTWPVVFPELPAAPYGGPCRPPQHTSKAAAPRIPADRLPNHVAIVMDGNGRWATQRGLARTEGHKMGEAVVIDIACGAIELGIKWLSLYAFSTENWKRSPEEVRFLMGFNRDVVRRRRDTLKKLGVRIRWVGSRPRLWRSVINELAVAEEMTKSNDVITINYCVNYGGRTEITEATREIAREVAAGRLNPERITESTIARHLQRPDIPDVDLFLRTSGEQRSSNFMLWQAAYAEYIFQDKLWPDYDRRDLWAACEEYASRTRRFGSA

MCF-7 = assay: cells; assay type: cell-based; settings: Homo sapiens, MCF7, read-out: MCF-7 IC50
[4] = biological target: M. smegmatis membrane dehydrogenases (NADH, deamino-NADH, succinate, lactate substrates); assay: Dehydrogenase activities, MTT reduction, M. smegmatis membranes; assay type: biochemical, Mycobacterium smegmatis; settings: in general (all substrates except malate)
S. cerevisiae = assay: microbe, parasite or virus in culture; assay type: cell-based, Saccharomyces cerevisiae; settings: for IC50: Saccharomyces cerevisiae
[5] = biological target: M. tuberculosis cis-farnesyl diphosphate synthase (Rv1086) (Mycobacterium tuberculosis, UniProt P9WFF5); assay: cis-farnesyl diphosphate synthase inhibition; assay type: biochemical
Sequence of M. tuberculosis cis-farnesyl diphosphate synthase (Rv1086) (P9WFF5 whole entry): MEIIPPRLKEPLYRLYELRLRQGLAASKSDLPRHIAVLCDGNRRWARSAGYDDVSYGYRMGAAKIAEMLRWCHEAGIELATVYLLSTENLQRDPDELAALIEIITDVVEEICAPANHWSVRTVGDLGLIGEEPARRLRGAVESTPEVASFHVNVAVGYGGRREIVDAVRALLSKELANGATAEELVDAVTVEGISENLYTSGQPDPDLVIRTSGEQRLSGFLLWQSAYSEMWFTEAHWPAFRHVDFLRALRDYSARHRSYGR

malate dehydrogenase = malate dehydrogenase (Mycolicibacterium smegmatis, UniProt A0QVL2); assay: Malate dehydrogenase activity, MTT reduction, M. smegmatis membranes; assay type: biochemical, Mycobacterium smegmatis
Sequence of malate dehydrogenase (A0QVL2 whole entry): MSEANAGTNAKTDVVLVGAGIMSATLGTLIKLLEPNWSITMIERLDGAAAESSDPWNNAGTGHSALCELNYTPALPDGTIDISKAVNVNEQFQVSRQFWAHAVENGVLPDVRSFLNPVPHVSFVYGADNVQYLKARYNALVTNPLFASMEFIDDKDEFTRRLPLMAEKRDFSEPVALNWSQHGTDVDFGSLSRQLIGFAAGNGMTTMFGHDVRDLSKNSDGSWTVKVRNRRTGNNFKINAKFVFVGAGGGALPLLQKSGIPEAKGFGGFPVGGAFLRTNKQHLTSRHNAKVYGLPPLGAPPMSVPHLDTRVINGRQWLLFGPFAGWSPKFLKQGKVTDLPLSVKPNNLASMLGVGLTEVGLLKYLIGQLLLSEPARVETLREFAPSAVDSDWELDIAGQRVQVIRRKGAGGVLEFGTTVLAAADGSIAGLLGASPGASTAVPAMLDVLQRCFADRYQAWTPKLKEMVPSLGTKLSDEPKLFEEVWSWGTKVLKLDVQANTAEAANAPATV

[6] = biological target: E. coli undecaprenyl diphosphate synthase (UPPS) (Escherichia coli, UniProt P60472); assay: E. coli UPPS inhibition; assay type: biochemical
Sequence of E. coli undecaprenyl diphosphate synthase (UPPS) (P60472 whole entry): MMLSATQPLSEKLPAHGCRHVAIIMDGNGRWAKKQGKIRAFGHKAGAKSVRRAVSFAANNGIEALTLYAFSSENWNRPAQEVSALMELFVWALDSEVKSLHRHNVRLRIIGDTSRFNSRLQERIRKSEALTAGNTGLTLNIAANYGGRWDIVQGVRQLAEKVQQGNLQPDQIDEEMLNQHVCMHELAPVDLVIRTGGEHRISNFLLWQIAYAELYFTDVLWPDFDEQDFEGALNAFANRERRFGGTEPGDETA

human SQS = biological target: T2, human SQS (Homo sapiens, UniProt P37268); assay: Human SQS inhibition; assay type: biochemical
T2 sequence (P37268 1-417): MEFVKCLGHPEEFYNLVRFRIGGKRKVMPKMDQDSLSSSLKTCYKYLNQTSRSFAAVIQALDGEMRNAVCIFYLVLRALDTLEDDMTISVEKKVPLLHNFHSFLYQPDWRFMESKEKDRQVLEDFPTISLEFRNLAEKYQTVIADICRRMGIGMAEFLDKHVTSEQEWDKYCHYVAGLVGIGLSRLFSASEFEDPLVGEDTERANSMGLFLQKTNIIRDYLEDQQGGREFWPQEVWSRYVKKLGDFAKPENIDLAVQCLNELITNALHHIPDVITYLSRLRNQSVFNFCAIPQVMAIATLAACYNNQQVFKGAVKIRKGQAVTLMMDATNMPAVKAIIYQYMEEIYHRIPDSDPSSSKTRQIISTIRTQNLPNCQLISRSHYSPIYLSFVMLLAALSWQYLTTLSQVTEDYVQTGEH

E. coli = assay: microbe, parasite or virus in culture; assay type: cell-based; settings: Escherichia coli
B. subtilis = assay: microbe, parasite or virus in culture; assay type: cell-based; settings: Bacillus subtilis
[7] = biological target: P. vivax geranylgeranyl diphosphate synthase (GGPPS) (Plasmodium vivax, UniProt A5K4U6); assay: biochemical
Sequence of P. vivax geranylgeranyl diphosphate synthase (GGPPS) (A5K4U6 1-375): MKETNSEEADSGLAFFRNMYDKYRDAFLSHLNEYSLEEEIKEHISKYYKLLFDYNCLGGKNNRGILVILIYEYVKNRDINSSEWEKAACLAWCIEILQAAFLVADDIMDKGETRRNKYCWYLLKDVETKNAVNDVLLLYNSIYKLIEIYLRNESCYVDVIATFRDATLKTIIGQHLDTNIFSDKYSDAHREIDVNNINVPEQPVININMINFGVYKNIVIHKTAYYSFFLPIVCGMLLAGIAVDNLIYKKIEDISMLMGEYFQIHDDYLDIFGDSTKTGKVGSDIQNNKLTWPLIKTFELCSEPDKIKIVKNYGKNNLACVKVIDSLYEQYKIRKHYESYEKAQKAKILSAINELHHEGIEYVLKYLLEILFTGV

[8] = test system: S. aureus (MRSA USA300 strain); assay: microbe, parasite or virus in culture; assay type: cell-based; settings: Staphylococcus aureus, MRSA|USA300, read-out: Sa MIC, MRSA USA300 strain
[9] = biological target: S. aureus undecaprenyl diphosphate synthase (UPPS) (Staphylococcus aureus, UniProt P60477); assay: S. aureus UPPS inhibition; assay type: biochemical
Sequence of S. aureus undecaprenyl diphosphate synthase (UPPS) (P60477 whole entry): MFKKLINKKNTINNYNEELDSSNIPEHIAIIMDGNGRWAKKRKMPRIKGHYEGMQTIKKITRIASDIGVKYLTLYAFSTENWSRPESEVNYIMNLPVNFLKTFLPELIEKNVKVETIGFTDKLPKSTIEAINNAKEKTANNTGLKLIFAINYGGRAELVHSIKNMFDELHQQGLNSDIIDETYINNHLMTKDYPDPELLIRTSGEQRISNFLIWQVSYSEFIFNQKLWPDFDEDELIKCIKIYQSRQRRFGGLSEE

M. tuberculosis [10] = assay: microbe, parasite or virus in culture; assay type: cell-based, Mycobacterium tuberculosis; settings: for MIC: Mycobacterium tuberculosis
[11] = test system: nonreplicating M. tuberculosis (streptomycin-starved 18b); assay type: cell-based, Mycobacterium tuberculosis; settings: for effect on nonreplicating bacterial activity (CFU): 7 days
C. albicans = assay: microbe, parasite or virus in culture; assay type: cell-based; settings: Candida albicans
M. smegmatis = settings: cited from earlier work
M. tuberculosis [12] = settings: cited from earlier work
[13] = test system: M. smegmatis cells, ATP synthesis; assay: ATP/ADP determination in M. smegmatis cells; assay type: cell-based, Mycobacterium smegmatis
Outline: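 Cells grown 8 h in Middlebrook 7H9-ADC-Tween 80 and diluted to OD600 of 2. Test compounds added at several concentrations, with incubation at 37 °C and 200 rpm. ATP/ADP ratio read with a commercial ADP/ATP ratio kit after 10 and 60 min.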

[14] = read-out: Mt MIC (in parentheses)
[15] = read-out: Sc IC50 (in parentheses)
[16] = read-out: Bs IC50 (in parentheses)
[17] = read-out: Ca IC50 (in parentheses)
[18] = read-out: Ec IC50 (in parentheses)

Sequence of M. smegmatis MenA (MsMenA) (A0QR52 1-289): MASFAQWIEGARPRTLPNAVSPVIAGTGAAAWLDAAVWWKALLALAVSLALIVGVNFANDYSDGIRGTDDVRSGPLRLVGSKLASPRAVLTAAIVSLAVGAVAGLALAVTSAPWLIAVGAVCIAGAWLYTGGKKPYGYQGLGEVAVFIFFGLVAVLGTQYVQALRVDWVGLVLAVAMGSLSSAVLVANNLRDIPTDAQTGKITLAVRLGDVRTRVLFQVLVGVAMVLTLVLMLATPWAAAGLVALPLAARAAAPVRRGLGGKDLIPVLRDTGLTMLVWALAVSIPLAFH

Row | Structure (SMILES) | IC50 (MCF-7) [µg/mL] | IC50 (E. coli; read-out: Ec IC50) [µg/mL] | IC50 (B. subtilis; read-out: Bs IC50) [µg/mL] | MIC [8] [µg/mL] | MIC (M. tuberculosis [10]; read-out: Mt MIC) [µg/mL] | IC50 (C. albicans; read-out: Ca IC50) [µg/mL] | IC50 (S. cerevisiae; read-out: Sc IC50) [µg/mL] | other results
1 | N#CC(C#N)=NNc1cccc(Cl)c1 [CCCP, m-chlorophenylcarbonyl cyanide phenylhydrazone] | – | – | – | – | – | – | – | effect on pH gradient (ΔpH) (M. smegmatis cells, ΔpH): collapsed
2 | C=CCN(C)CCCCCCOc1ccc(C(=O)c2ccc(Br)cc2)c(F)c1 [Ro 48-8071] | – | – | – | – | – | – | – | IC50 [1]: 9 µM
3 | CC(C)(C)c1cc(C=C(C#N)C#N)cc(C(C)(C)C)c1O [SF6847, reference compound] | – | – | – | – | – | – | – | effect on ΔpH (E. coli IMVs, ΔpH): very rapid (seconds) collapse in ΔpH
4 | CC(C)=CCC/C(C)=C/CNCCNC1C2CC3CC(C2)CC1C3 (stereo not drawn) [compound 1, SQ109] | 6 (≈ 18.2 µM) | 2.8 | 7.6 | > 120 | 0.1 to 0.2 | 3.3 | – | IC50 [2]: ≥ 50 µM; effect on pH gradient (ΔpH) (M. smegmatis cells, ΔpH): collapsed; activity (SaCrtM): ~100 µM; IC50 [3]: ≥ 50 µM; IC50 [4]: ~30 µg/mL (≈ 90.8 µM); Sc IC50 (S. cerevisiae): 1.1 µg/mL; IC50 [5]: ≥ 50 µM; IC50 (malate dehydrogenase): 30.3 µM; IC50 [6]: ≥ 50 µM; activity (human SQS): ~100 µM; IC50 [7]: ≥ 50 µM; IC50 [9]: ≥ 50 µM; MIC (M. tuberculosis [10]; [14]): 0.3 to 0.6 µM; effect on nonreplicating bacterial activity (CFU) ([11]; 1 μg/mL, absence of MK-4): only a small effect; effect on nonreplicating bacterial activity (CFU) ([11]; 1 μg/mL, presence of 1 mM MK-4): essentially no effect; reduction of cell activity (CFU) ([11]; 10 μg/mL, 7 days exposure, absence of MK-4): ~4 log units; effect on nonreplicating bacterial activity (CFU) ([11]; 10 μg/mL, presence of 1 mM MK-4): small effect
5 | CC[C@@H](CO)NCCN[C@@H](CC)CO [compound 2, ethambutol] | – | – | – | – | – | – | – | Ms MIC (M. smegmatis): 1 µg/mL; Mt MIC (M. tuberculosis [12]): 2 µg/mL
6 | CC(C)=CCC/C(C)=C/CNCCOC1C2CC3CC(C2)CC1C3 (stereo not drawn) [compound 3] | 10 (≈ 30.2 µM) | 2.8 | 16 | ~8 (≈ 24.1 µM) | 0.02 to 0.05 | 12 | 1.8 | activity (SaCrtM; SaCrtM, weak activity): ~100 µM; effect on ATP synthesis [13]: inhibition of ATP synthesis; activity (human SQS; human SQS, weak activity): ~100 µM; MIC (M. tuberculosis [10]; [14]): 0.06 to 0.15 µM
7 | CC(C)=CCC/C(C)=C/COCCNC1C2CC3CC(C2)CC1C3 (stereo not drawn) [compound 4] | 112 (≈ 338 µM) | 4.3 | > 66 | > 120 | ~0.2 | > 66 | > 33 | activity (SaCrtM; SaCrtM, weak activity): ~100 µM; IC50 (S. cerevisiae; [15]): > 100 µM; activity (human SQS; human SQS, weak activity): ~100 µM; IC50 (B. subtilis; [16]): > 199 µM; Mt MIC (M. tuberculosis [10]): 0.19 µg/mL; IC50 (C. albicans; [17]): > 199 µM
8 | CC(C)=CCC/C(C)=C/COCCOC1C2CC3CC(C2)CC1C3 (stereo not drawn) [compound 5] | 73 (≈ 220 µM) | > 332 | > 66 | > 64 | – | > 66 | > 332 | IC50 (S. cerevisiae; [15]): > 1000 µM; IC50 (E. coli; [18]): > 1 mM; IC50 (B. subtilis; [16]): > 199 µM; effect on ΔpH (E. coli IMVs, ΔpH): no effect; IC50 (C. albicans; [17]): > 198 µM
9 | CC(C)=CCC/C(C)=C/CNCCCOC1C2CC3CC(C2)CC1C3 (stereo not drawn) [compound 6] | 3.4 (≈ 9.84 µM) | 2.3 | 3 | ~8 (≈ 23.2 µM) | 1.6 | 6.5 | 2.7 | –
10 | CC(C)=CCC/C(C)=C/C[N+](C)(C)CCOC1C2CC3CC(C2)CC1C3.[I-] (stereo not drawn) [compound 7] | 3.2 | 37 | 4.2 | 8 | 0.78 | 18 | 15 | –
11 | CC(C)=CCC/C(C)=C/CNC(=O)COC1C2CC3CC(C2)CC1C3 (stereo not drawn) [compound 8] | 12 (≈ 34.7 µM) | > 345 | > 69 | > 120 | 0.78 | > 69 | > 69 | IC50 (S. cerevisiae; [15]): > 200 µM; IC50 (E. coli; [18]): > 1 mM; IC50 (B. subtilis; [16]): > 200 µM; IC50 (C. albicans; [17]): > 200 µM
12 | CC(C)=CCC/C(C)=C/COCC(=O)NC1C2CC3CC(C2)CC1C3 (stereo not drawn) [compound 9] | 9.3 (≈ 26.9 µM) | > 345 | 17 | > 120 | 12 | > 69 | > 69 | IC50 (S. cerevisiae; [15]): > 200 µM; IC50 (E. coli; [18]): > 1 mM; IC50 (C. albicans; [17]): > 200 µM
13 | CC(C)=CCC/C(C)=C/CNCCOC(C)(C)C [compound 10] | 45 (≈ 178 µM) | > 126 | > 50 | > 16 | 6.2 | > 50 | 44 | IC50 (E. coli; [18]): > 0.498 mM; IC50 (B. subtilis; [16]): > 198 µM; IC50 (C. albicans; [17]): > 198 µM
14 | CC(C)=CCC/C(C)=C/CNCCOc1ccccc1 [compound 11] | 6.3 (≈ 23 µM) | 60 | 17 | 32 (≈ 117 µM) | 6.2 | 20 | 3 | –
15 | CC(C)=CCC/C(C)=C/CNCCOc1cccc2ccccc12 [compound 12] | 7.1 (≈ 21.9 µM) | 15 | 2.4 | ~8 (≈ 24.7 µM) | 6.2 | 12 | 3.7 | –
16 | CC(C)=CCC/C(C)=C/CNCCO[C@@H]1C[C@@H]2CC[C@@]1(C)C2(C)C [compound 13] | 1.3 (≈ 3.9 µM) | 12 | 1.8 | ~8 (≈ 24 µM) | – | 6.3 | 1 to 3 | effect on pH gradient (ΔpH) (M. smegmatis cells, ΔpH): collapsed; Sc IC50 (S. cerevisiae): 0.89 µg/mL
17 | CO[C@@H]1C[C@@H](C[C@H]2CC[C@H](C)[C@H]([C@@H](C)C(=O)O)O2)O[C@]2(O[C@](C)([C@H]3CC[C@@](C)([C@@H]4O[C@@H]([C@H]5O[C@@](O)(CO)[C@H](C)C[C@@H]5C)C[C@@H]4C)O3)C[C@H]2C)[C@@H]1C [nigericin] | – | – | – | – | – | – | – | effect on pH gradient (ΔpH) (M. smegmatis cells, ΔpH): collapsed
18 | CC(C)[C@@H]1NC(=O)[C@H](C)OC(=O)[C@@H](C(C)C)NC(=O)[C@@H](C(C)C)OC(=O)[C@H](C(C)C)NC(=O)[C@H](C)OC(=O)[C@@H](C(C)C)NC(=O)[C@@H](C(C)C)OC(=O)[C@H](C(C)C)NC(=O)[C@H](C)OC(=O)[C@@H](C(C)C)NC(=O)[C@@H](C(C)C)OC1=O [valinomycin] | – | – | – | – | – | – | – | effect on pH gradient (ΔpH) (M. smegmatis cells, ΔpH): no effect
